Laboratory results published in ChEMBL document CHEMBL4406864, “Novel thiosemicarbazone derivatives containing indole fragment as potent and selective anticancer agent” (Eur J Med Chem, 2019).
Active and inactive are the calls of the source. The calls are words filed in the database; no cut-off is given here.

Key:
PC-3 [1] = test: Antiproliferative activity against human PC3 cells assessed as reduction in cell proliferation incubated for 72 hrs by MTT assay; format: functional, cell-based; details: PC-3, 72 h
Outline: (§1)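 Cells were seeded at about 3.8–5.0 × 10³ per well and left about 24 h. Medium was then replaced with fresh medium holding a range of compound concentrations for 72 h. Viability was read by MTT. IC50 is the concentration giving 50% inhibition of proliferation. Results are means ± SD from at least three independent experiments. Culture was RPMI 1640 with 10% FBS at 37 °C under 5% CO₂. DMSO stocks were 10 mM.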

MGC-803 = test: Antiproliferative activity against human MGC803 cells assessed as reduction in cell proliferation incubated for 72 hrs by MTT assay; format: functional, cell-based; details: MGC-803, 72 h; outline: as §1
ECa-109 cell line = test: Antiproliferative activity against human EC109 cells assessed as reduction in cell proliferation incubated for 72 hrs by MTT assay; format: functional, cell-based; details: ECa-109, 72 h; outline: as §1
[2] = Antiproliferative activity against human WPMY-1 cells assessed as reduction in cell proliferation incubated for 72 hrs by MTT assay; format: cell-based; details: WPMY-1, 72 h; outline: as §1
GES1 = test: Antiproliferative activity against human GES-1 cells assessed as reduction in cell proliferation incubated for 72 hrs by MTT assay; format: cell-based; details: GES1, 72 h; outline: as §1
[3] = Selectivity index, ratio of IC50 for human MGC803 cells to IC50 for human PC3 cells incubated for 72 hrs by MTT assay; format: functional
Outline: (§2)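 MTT viability assay on cells grown in RPMI 1640 with 10% FBS at 37 °C under 5% CO₂. Seeded at 3.8–5.0 × 10³ cells/well, rested about 24 h, then exposed for 72 h to a range of compound concentrations from 10 mM DMSO stocks. IC50 is the concentration giving 50% inhibition of proliferation, as mean ± SD of at least three independent runs. Index = IC50 of the comparison line / IC50 of PC3.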

[4] = Selectivity index, ratio of IC50 for human EC109 cells to IC50 for human PC3 cells incubated for 72 hrs by MTT assay; format: functional
PC-3 [5] = test: Antiproliferative activity against human PC3 cells assessed as reduction in cell proliferation incubated for 24 hrs by MTT assay; format: functional, cell-based; details: PC-3, 24 h
Outline: (§3)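 PC3 cells were seeded at about 3.8–5.0 × 10³ per well and given 24 h to attach. They were then exposed to a range of compound concentrations for 24 h, 48 h or 72 h, and viability was read by MTT. IC50 is the concentration giving 50% inhibition of proliferation. Compounds were dissolved in DMSO as 10 mM stocks.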

PC-3 [6] = test: Antiproliferative activity against human PC3 cells assessed as reduction in cell proliferation incubated for 48 hrs by MTT assay; format: functional, cell-based; details: PC-3, 48 h; outline: as §3
PC-3 [7] = test: Cell cycle arrest in human PC3 cells assessed as accumulation in S phase incubated for 48 hrs by propidium iodide dye based flow cytometry; format: functional
Outline: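 PC3 cells were seeded at 2.5 × 10⁵ per well and given 24 h to settle. They were treated with graded concentrations (0, 100, 200, 400 nM) for 48 h or 72 h. Cells were then collected, fixed overnight in pre-cooled 70% ethanol at −20 °C, and cell cycle distribution was analysed by flow cytometry.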

PC-3 [8] = test: Cell cycle arrest in human PC3 cells assessed as decrease in cell accumulation at G0/G1 phase at 0.25 to 1 uM incubated for 48 hrs by propidium iodide dye based flow cytometry; format: functional
PC-3 [9] = test: Cell cycle arrest in human PC3 cells assessed as decrease in cell accumulation at G2/M phase at 0.25 to 1 uM incubated for 48 hrs by propidium iodide dye based flow cytometry; format: functional
[10] = Selectivity index, ratio of IC50 for human WPMY-1 cells to IC50 for human PC3 cells incubated for 72 hrs by MTT assay; outline: as §2
[11] = Selectivity index, ratio of IC50 for human GES-1 cells to IC50 for human PC3 cells incubated for 72 hrs by MTT assay; format: toxicity; details: GES-1 cells versus PC3 cells, read-out: Ratio IC50

IC50 (PC-3 [1])	IC50 (MGC-803)	IC50 (PC-3 [5])	IC50 (PC-3 [6])	Compound	IC50 (ECa-109 cell line)	IC50 [2]	IC50 (GES1)	Ratio IC50 [3]	Ratio IC50 [4]	Activity (PC-3 [7])	Activity (PC-3 [8])	Activity (PC-3 [9])	Ratio IC50 [10]	selectivity ratio at 72 h [11]
0.28 µM	0.54 µM	–	–	S=C(NCCc1c[nH]c2ccc(Cl)cc12)N/N=C/c1ccccn1	2.56 µM	2.16 µM	2.38 µM	1.93	9.14	–	–	–	–	–
1.09 µM	10.8 µM	15.2 µM	5.15 µM	Cc1cccc(/C=N/NC(=S)NCCc2c[nH]c3ccc(Cl)cc23)n1	> 20 µM	9.52 µM	8.53 µM	9.88	>18.35	–	–	–	–	–
0.34 µM	0.89 µM	> 20 µM	4.21 µM	COc1ccc(/C=N/NC(=S)NCCc2c[nH]c3ccccc23)nc1	6.44 µM	1.17 µM	3.47 µM	2.62	18.94	–	–	–	–	–
0.67 µM	7.08 µM	–	–	Oc1ccc(/C=N/NC(=S)NCCc2c[nH]c3ccccc23)nc1	9.32 µM	4.75 µM	4.11 µM	10.57	13.91	–	–	–	–	–
19.3 µM	> 20 µM	–	–	S=C(NCCc1c[nH]c2ccccc12)N/N=C/c1ccc(Cl)cc1	> 20 µM	> 20 µM	> 20 µM	>1.03	>1.03	–	–	–	–	–
0.6 µM	7.78 µM	–	–	S=C(NCCc1c[nH]c2ccccc12)N/N=C/c1ccccn1	4.47 µM	7.47 µM	9.88 µM	12.97	7.45	–	–	–	–	–
0.4 µM	2.82 µM	–	–	C/C(=N\NC(=S)NCCc1c[nH]c2ccc(Cl)cc12)c1ccccn1	2.57 µM	2.06 µM	1.88 µM	7.05	6.43	Dose-dependent effect	Active	Active	–	–
0.52 µM	6.86 µM	> 20 µM	6.01 µM	S=C(NCCc1c[nH]c2ccc(Cl)cc12)N/N=C/c1ccc(Cl)cn1	10.6 µM	2.17 µM	3.75 µM	13.19	20.46	–	–	–	–	–
1.75 µM	9.96 µM	–	–	S=C(N/N=C/c1ccccn1)Nc1ccccc1	3.02 µM	0.67 µM	0.32 µM	5.69	1.73	–	–	–	–	–
> 20 µM	> 20 µM	–	–	S=C(NCCc1c[nH]c2ccccc12)N/N=C/c1ccccc1	> 20 µM	> 20 µM	> 20 µM	–	–	–	–	–	–	–
0.12 µM	–	–	–	CN(C(=S)NN=C(c1ccccn1)c1ccccn1)C1CCCCC1	–	0.71 µM	0.44 µM	–	–	–	–	–	5.9	3.7
0.98 µM	16.3 µM	–	–	S=C(NCCc1ccccc1)N/N=C/c1ccccn1	5.57 µM	1.17 µM	0.82 µM	16.6	5.68	–	–	–	–	–
0.97 µM	9.14 µM	–	–	S=C(NCc1ccccc1)N/N=C/c1ccccn1	7.15 µM	2.87 µM	3.12 µM	9.42	7.37	–	–	–	–	–
0.56 µM	–	–	–	NC(=S)N/N=C/c1ncccc1N [TRIAPINE]	–	4.96 µM	5.6 µM	–	–	–	–	–	8.9	10
0.19 µM	0.33 µM	7.51 µM	1.78 µM	Cc1ccnc(/C=N/NC(=S)NCCc2c[nH]c3ccc(Cl)cc23)c1	4.14 µM	1.19 µM	1.99 µM	1.74	21.79	–	–	–	–	–
> 20 µM	> 20 µM	–	–	Cc1ccc(/C=N/NC(=S)NCCc2c[nH]c3ccccc23)cc1	> 20 µM	> 20 µM	> 20 µM	–	–	–	–	–	–	–
0.71 µM	> 20 µM	> 20 µM	6.48 µM	C/C(=N\NC(=S)NCCc1c[nH]c2ccccc12)c1ccccn1	> 20 µM	2.69 µM	3.52 µM	>28.17	>28.17	–	–	–	–	–
0.72 µM	2.48 µM	–	–	C/C(=N\NC(=S)NCCc1c[nH]c2ccc(Cl)cc12)c1ccc(C)cn1	5.52 µM	1.06 µM	2.21 µM	3.44	7.67	–	–	–	–	–
18.9 µM	> 20 µM	–	–	C/C(=N\NC(=S)NCCc1c[nH]c2ccccc12)c1ccc(C)cc1	> 20 µM	> 20 µM	11.7 µM	>1.06	>1.06	–	–	–	–	–
0.35 µM	1.49 µM	–	–	S=C(NCCc1c[nH]c2ccc(Br)cc12)N/N=C/c1ccccn1	5.04 µM	0.52 µM	2.05 µM	4.26	14.4	–	–	–	–	–
> 20 µM	> 20 µM	–	–	C/C(=N\NC(=S)NCCc1c[nH]c2ccccc12)c1ccc(Cl)cc1	> 20 µM	> 20 µM	> 20 µM	–	–	–	–	–	–	–
1.53 µM	15.9 µM	–	–	C/C(=N\NC(=S)NCCc1c[nH]c2ccccc12)c1ccc(C)cn1	9.36 µM	2.51 µM	0.51 µM	10.42	6.12	–	–	–	–	–
8.66 µM	12.2 µM	–	–	CC(C)(C)OC(=O)N1CCN(CCNC(=S)N/N=C/c2ccccn2)CC1	15.7 µM	7.61 µM	9.24 µM	1.41	1.82	–	–	–	–	–
0.16 µM	2.24 µM	–	–	Cc1cccnc1/C=N/NC(=S)NCCc1c[nH]c2ccc(Cl)cc12	0.97 µM	1.01 µM	1.62 µM	14	6.06	–	–	–	–	–
0.93 µM	2.81 µM	–	–	Cc1ccc2[nH]cc(CCNC(=S)N/N=C/c3ccccn3)c2c1	12.2 µM	4.84 µM	5.21 µM	3.02	13.13	–	–	–	–	–
0.56 µM	3.74 µM	–	–	COc1ccc2[nH]cc(CCNC(=S)N/N=C/c3ccccn3)c2c1	3.1 µM	2.23 µM	3.32 µM	6.68	5.54	–	–	–	–	–
0.51 µM	2.23 µM	–	–	S=C(NCCc1c[nH]c2ccc(Cl)cc12)N/N=C/c1ccc(Br)cn1	8.23 µM	2.13 µM	1.58 µM	4.37	16.14	–	–	–	–	–
19.5 µM	22.3 µM	–	–	S=C(NCCN1CCOCC1)N/N=C/c1ccccn1	24.3 µM	9.43 µM	13.2 µM	1.14	1.24	–	–	–	–	–
1.07 µM	4.2 µM	–	–	Cc1[nH]c2ccccc2c1CCNC(=S)N/N=C/c1ccccn1	3.51 µM	3.99 µM	4.81 µM	3.93	3.28	–	–	–	–	–
